Assay results of several laboratories.
Compare with care: the assays were run in different laboratories.
ABL1 T315I non-phosphorylated: Tyrosine-protein kinase ABL1, non-phosphorylated (ABL1, Homo sapiens, UniProt P00519, T315I)
ABL1 H396P non-phosphorylated: Tyrosine-protein kinase ABL1, non-phosphorylated (ABL1, Homo sapiens, UniProt P00519, H396P)
ABL1 T315I phosphorylated: Tyrosine-protein kinase ABL1, phosphorylated (ABL1, Homo sapiens, UniProt P00519, T315I)
ABL1 M351T phosphorylated: Tyrosine-protein kinase ABL1, phosphorylated (ABL1, Homo sapiens, UniProt P00519, M351T)
ABL1 F317I non-phosphorylated: Tyrosine-protein kinase ABL1, non-phosphorylated (ABL1, Homo sapiens, UniProt P00519, F317I)
ABL1 E255K phosphorylated: Tyrosine-protein kinase ABL1, phosphorylated (ABL1, Homo sapiens, UniProt P00519, E255K)
ABL1 H396P phosphorylated: Tyrosine-protein kinase ABL1, phosphorylated (ABL1, Homo sapiens, UniProt P00519, H396P)
ABL1 phosphorylated: Tyrosine-protein kinase ABL1, phosphorylated (ABL1, Homo sapiens, UniProt P00519)
ABL1 F317I phosphorylated: Tyrosine-protein kinase ABL1, phosphorylated (ABL1, Homo sapiens, UniProt P00519, F317I)
ABL1 F317L phosphorylated: Tyrosine-protein kinase ABL1, phosphorylated (ABL1, Homo sapiens, UniProt P00519, F317L)

CN(C)c1nccc(-c2cnc3ncccn23)n1
remaining binding (Tyrosine-protein kinase ABL1, non-phosphorylated (ABL1, Homo sapiens, UniProt P00519); binding; competition with immobilised ligand; 1 µM): 84%

COc1cnc(Nc2cccc(S(N)(=O)=O)c2)nc1N1CCN(c2ccccc2)C(=O)C1
remaining binding (ABL1 T315I non-phosphorylated; binding; competition with immobilised ligand; 1 µM): 83%

O=C(Nc1c[nH]nc1C(=O)NC1CCNCC1)c1cc(F)cc(F)c1
remaining binding (ABL1 H396P non-phosphorylated; binding; competition with immobilised ligand; 1 µM): 90%

CNC(=O)Nc1ccc2c(c1)[C@@]1(CC2)OC(=O)N(CC(=O)N(Cc2ccc(F)cc2)[C@@H](C)C(F)(F)F)C1=O
remaining binding (ABL1 T315I phosphorylated; cell-free assay; competition with immobilised ligand; 1 µM): 87%

CNC(=O)[C@@H]1CC[C@@H](n2c(-c3ccc4cnccc4c3)nc3ccc(C(=O)NCc4cccc(C(N)=O)c4)cc32)C1
remaining binding (ABL1 M351T phosphorylated; binding; competition with immobilised ligand; 1 µM): 92%

C[C@H](c1ccc(F)cc1)N(Cc1cccc(C(=O)O)c1)C(=O)c1cnc2ccccc2c1
remaining binding (ABL1 T315I non-phosphorylated; cell-free assay; competition with immobilised ligand; 1 µM): 85%

C[C@@H]1CCN(c2nccc(-c3cnn4ncccc34)n2)C1
remaining binding (Tyrosine-protein kinase ABL1 (ABL1, Homo sapiens, UniProt P00519, Q252H); binding; 1 µM): 81%

C[C@@H](c1ccc(-n2cnc3c(N)ncnc32)cc1)N1CCc2nn(C)c(Cc3ccccc3)c2C1=O
remaining binding (ABL1 F317I non-phosphorylated; binding; competition with immobilised ligand; 0.1 µM): 40%

O=C(N[C@H]1CCCCC/C=C\C2C[C@@]2(C(=O)O)NC(=O)[C@@H]2C[C@@H](Oc3ccncc3)CN2C1=O)OC1CCCC1 (stereo partly shown)
remaining binding (ABL1 M351T phosphorylated; binding; competition with immobilised ligand; 1 µM): 89%

Nc1ncc2c(n1)-c1c([nH]c3ccc(C#CC4CC4)cc13)CCCC2
remaining binding (ABL1 H396P non-phosphorylated; binding; competition with immobilised ligand; 1 µM): 93%

COc1ncc2cc3ccccc3nc2c1C#N
remaining binding (ABL1 T315I phosphorylated; cell-free assay; competition with immobilised ligand; 5 µM): 89%

COc1cnc(Nc2cccc(S(N)(=O)=O)c2)nc1N1CCN(c2ccccc2)CC1
remaining binding (Tyrosine-protein kinase ABL1, phosphorylated (ABL1, Homo sapiens, UniProt P00519, Y253F); binding; competition with immobilised ligand; 1 µM): 73%

O=C(c1ccc(Nc2nccc(-c3cc4ccccc4s3)n2)cc1)N1CCC(N2CCCC2)CC1
remaining binding (ABL1 E255K phosphorylated; binding; competition with immobilised ligand; 1 µM): 9.9%

c1cncc(-c2cccc(Nc3nccc(NC4CCCCC4)n3)c2)c1
remaining binding (ABL1 H396P phosphorylated; binding; competition with immobilised ligand; 10 µM): 29%

COc1ccnn2ncc(-c3ccnc(N(C)C)n3)c12
remaining binding (Tyrosine-protein kinase ABL1 (ABL1, Homo sapiens, UniProt P00519, H396P); binding; 1 µM): 100%

O=C(NCCCN1CCOCC1)c1ccc(Nc2nccc(-c3cc4ccccc4s3)n2)cc1
remaining binding (ABL1 F317I non-phosphorylated; binding; competition with immobilised ligand; 1 µM): 100%

N[C@H]1CCN(c2nccc(-c3cnn4ncccc34)n2)C1
remaining binding (Tyrosine-protein kinase ABL1 (ABL1, Homo sapiens, UniProt P00519, M351T); binding; 1 µM): 100%

Cc1cnc(Nc2ccc(C(=O)N3CCC(N4CCCC4)CC3)cc2)nc1-c1cc2ccccc2s1
remaining binding (ABL1 phosphorylated; binding; competition with immobilised ligand; 1 µM): 1.6%

O=C(NCC1CCOCC1)c1n[nH]cc1NC(=O)c1c(F)cccc1F
remaining binding (ABL1 T315I phosphorylated; binding; competition with immobilised ligand; 1 µM): 91%

CC(=O)C1=C(C)N(c2cccc(C(F)(F)F)c2)C(=O)N[C@@H]1c1ccc(C#N)nc1
remaining binding (ABL1 T315I phosphorylated; cell-free assay; competition with immobilised ligand; 1 µM): 96.9%

C=CC(=O)N1CCC(C(=O)NCC(=O)N2CCN(c3nc(-c4cnc(N)nc4C(F)F)nc(N4CCOCC4)n3)CC2)CC1
remaining binding (ABL1 E255K phosphorylated; binding; competition with immobilised ligand; 1 µM): 87%

O=C(c1ccc(Nc2ncc(Cl)c(-c3cc4ccccc4s3)n2)cc1)N1CCC(N2CCCC2)CC1
remaining binding (Tyrosine-protein kinase ABL1, phosphorylated (ABL1, Homo sapiens, UniProt P00519, Q252H); binding; competition with immobilised ligand; 1 µM): 12%

O=C(Nc1cccnn1)N1CC(C/C=C/c2cncc(Oc3ccc(C(F)(F)F)cn3)n2)C1
remaining binding (ABL1 F317I phosphorylated; cell-free assay; competition with immobilised ligand; 1 µM): 67%

O=C(NCCCN1CCOCC1)c1ccc(Nc2ncc(Cl)c(-c3ccc(Cl)s3)n2)cc1
remaining binding (ABL1 T315I non-phosphorylated; binding; competition with immobilised ligand; 1 µM): 4.5%

CCN1CCN(Cc2ccc(C(=O)Nc3ccc(C)c(Oc4ccc5c(c4)CC(=O)N5)c3)cc2C(F)(F)F)CC1
remaining binding (ABL1 H396P phosphorylated; binding; competition with immobilised ligand; 1 µM): 62%

Cc1cc(-n2nc(Cc3cc(F)cc(C(F)(F)F)c3)nc2C)ccc1C(N)=O
remaining binding (ABL1 F317L phosphorylated; cell-free assay; competition with immobilised ligand; 1 µM): 100%

O=C(c1ccc(Nc2ncc(Cl)c(-c3ccc(Cl)s3)n2)cc1)N1CCC(N2CCCC2)CC1
remaining binding (ABL1 F317L phosphorylated; binding; competition with immobilised ligand; 1 µM): 58%

O=C(NS(=O)(=O)c1ccc(NCC2CCOCC2)c([N+](=O)[O-])c1)c1ccc(N2CCN(Cc3ccc(C(F)(F)F)cc3-c3ccc(Cl)cc3)CC2)cc1Oc1cnc2[nH]ccc2c1
remaining binding (ABL1 F317I phosphorylated; binding; 1 µM): 100%

CN(CCCC(F)(F)F)c1nccc(-c2cnn3ncccc23)n1
remaining binding (ABL1 phosphorylated; binding; 1 µM): 100%

COc1cc(-c2cn(C3CCc4c(F)cccc4N(CC(F)(F)F)C3=O)nn2)ccc1-n1cnc(C)c1 (stereo not shown)
remaining binding (ABL1 phosphorylated; cell-free assay; competition with immobilised ligand; 1 µM): 100%

c1cnn2ncc(-c3ccnc(N4CCC45COC5)n3)c2c1
remaining binding (Tyrosine-protein kinase ABL1 (ABL1, Homo sapiens, UniProt P00519, T315I); binding; 1 µM): 64%
